Measured values as given in ChEMBL document CHEMBL1140109, “Discovery of inhibitors of Escherichia coli methionine aminopeptidase with the Fe(II)-form selectivity and antibacterial activity” (J Med Chem, 2008).
In brackets after ≈: the same amount, converted by molar mass. Activity calls are given as the source filed them. No cut-off for these calls is given here.

Key:
[1] = Inhibition of Escherichia coli BL21(DE3) methionine aminopeptidase in presence of Co(II) metal ions
Outline: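 Recombinant E. coli MetAP apoenzyme purified from BL21(DE3) cells, used at 500 nM and activated with 10 μM CoCl2. Buffer was 50 mM MOPS pH 7.0 with 200 μM Met-AMC substrate, at room temperature. AMC release was read by fluorescence (ex 360/em 460 nm) across serially diluted inhibitor. IC50 came from non-linear fitting of percent inhibition.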

[2] = test system: Priestia megaterium; assay: Antibacterial activity against Bacillus megaterium; format: functional, organism-based
Outline: (§1)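 Exponential-phase culture at 0.5 McFarland diluted 1000-fold in Mueller Hinton medium with 100 mM Tris pH 7.5, mixed with inhibitor at increasing concentrations plus resazurin (110 µM final). Fluorescence (ex 530/em 590) read every 5 min for 10 h at 37°C.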

[3] = test system: Escherichia coli; assay: Antibacterial activity against Escherichia coli AS19; format: functional, organism-based
Outline: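 AS19 culture at 0.5 McFarland, exponential phase, diluted 1000-fold in Mueller Hinton medium containing 100 mM Tris pH 7.5, exposed to increasing inhibitor concentrations […]. Growth followed by absorbance at 600 nm every 5 min for 10 h at 37°C.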

[4] = Inhibition of Escherichia coli BL21(DE3) methionine aminopeptidase in presence of Mn(II) metal ions
Outline: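 E. coli MetAP apoenzyme, recombinant from BL21(DE3), at 500 nM and metallated with 20 μM MnCl2. Contained 50 mM MOPS pH 7.0 and 200 μM Met-AMC, at room temperature. IC50 was derived by non-linear fit of percent inhibition versus concentration.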

[5] = test system: Escherichia coli; assay: Antibacterial activity against Escherichia coli D22; format: functional, organism-based; outline: as §1
[6] = Inhibition of Escherichia coli BL21(DE3) methionine aminopeptidase in presence of Fe(II) metal ions
Outline: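 Purified BL21(DE3)-expressed E. coli MetAP apoenzyme at 500 nM, activated with 50 μM FeCl2 plus 100 μM ascorbic acid. Buffer was 50 mM MOPS pH 7.0 with 200 μM Met-AMC, at room temperature. Hydrolysis was followed by fluorescence (ex 360/em 460 nm) at serially diluted inhibitor concentrations. IC50 was obtained by non-linear curve fit of percent inhibition.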

[7] = test system: Bacillus subtilis; assay: Antibacterial activity against Bacillus subtilis; format: functional, organism-based; outline: as §1
[8] = test system: Escherichia coli; assay: Antibacterial activity against Escherichia coli ATCC 25922; format: functional, organism-based
Outline: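 Wild-type strain grown to exponential phase (0.5 McFarland), diluted 1000-fold in Tris-free Mueller Hinton medium, incubated with increasing inhibitor concentrations and 110 µM resazurin. Fluorescence (ex 530/em 590) monitored 10 h at 37°C at 5-min intervals.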

[9] = test system: Escherichia coli BL21(DE3); assay: Inhibition of Escherichia coli BL21(DE3) methionine aminopeptidase up to 100 uM in presence of Co(II) metal ions
Outline: (§2)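 Purified apoenzyme (500 nM) in 50 mM MOPS pH 7.0 with 200 µM Met-AMC, activated by 50 µM FeCl2 plus 100 µM ascorbic acid (Fe), 10 µM CoCl2 (Co) or 20 µM MnCl2 (Mn), with serially diluted inhibitor. AMC release read by fluorescence (ex 360/em 460) at room temperature. IC50 from non-linear fit of percent inhibition versus concentration.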

[10] = test system: Escherichia coli BL21(DE3); assay: Inhibition of Escherichia coli BL21(DE3) methionine aminopeptidase up to 100 uM in presence of Fe(II) metal ions; outline: as §2
[11] = test system: Escherichia coli BL21(DE3); assay: Inhibition of Escherichia coli BL21(DE3) methionine aminopeptidase up to 100 uM in presence of Mn(II) metal ions; outline: as §2

Row | Compound | IC50 [1] | IC50 [2] | MIC [2] | IC50 [3] | MIC [3] | IC50 [4] | IC50 [5] | MIC [5] | IC50 [6] | IC50 [7] | MIC [7] | IC50 [8] | Activity [9] | Activity [10] | Activity [11]
1 | O=C(NC1CC1)c1ccc(-c2ccc(O)c(O)c2)s1 | 28.5 µM | 133 µM | 85 µg/mL (≈ 309 µM) | 110 µM | 78 µg/mL (≈ 283 µM) | 34 µM | 238 µM | 105 µg/mL (≈ 381 µM) | 23.8 µM | 211 µM | 122 µg/mL (≈ 443 µM) |  |  |  | 
2 | Cc1sc(C)c(-c2ccc(O)c(O)c2)c1Br | 2.4 µM | 17.5 µM | 10 µg/mL (≈ 33.4 µM) | 10.8 µM | 5 µg/mL (≈ 16.7 µM) | 2.1 µM | 7.7 µM | 9 µg/mL (≈ 30.1 µM) | 3.1 µM | 12.8 µM | 8 µg/mL (≈ 26.7 µM) |  |  |  | 
3 | Oc1ccc(-c2ccsc2)cc1O | 40.4 µM | 19.2 µM | 10 µg/mL (≈ 52 µM) | 29.9 µM | 15 µg/mL (≈ 78 µM) | 27.5 µM | 2 µM | 2 µg/mL (≈ 10.4 µM) | 3.8 µM | 15.7 µM | 9 µg/mL (≈ 46.8 µM) |  |  |  | 
4 | Cc1nc(C(=O)NC2CC2)c(-c2ccc(O)c(O)c2)s1 | 92.3 µM | 75.5 µM | 62 µg/mL (≈ 214 µM) | 125 µM | 138 µg/mL (≈ 475 µM) | 100 µM | 167 µM | 103 µg/mL (≈ 355 µM) | 11.1 µM | 113 µM | 51 µg/mL (≈ 176 µM) |  |  |  | 
5 | Cc1ccsc1-c1ccc(O)c(O)c1 | 42.7 µM | 15.3 µM | 13 µg/mL (≈ 63 µM) | 15.2 µM | 7 µg/mL (≈ 33.9 µM) | 23 µM | 9 µM | 3 µg/mL (≈ 14.5 µM) | 8 µM | 22.1 µM | 8 µg/mL (≈ 38.8 µM) | 179 µM |  |  | 
6 | Cc1cc(-c2ccc(O)c(O)c2)c(C)s1 | > 100 µM | 16 µM | 5 µg/mL (≈ 22.7 µM) | 18.5 µM | 9 µg/mL (≈ 40.9 µM) | > 100 µM | 3.7 µM | 4 µg/mL (≈ 18.2 µM) | 7.4 µM | 16.5 µM | 5 µg/mL (≈ 22.7 µM) |  |  |  | 
7 | Cc1nc(C(=O)NC(C)C)c(-c2ccc(O)c(O)c2)s1 | > 100 µM | 175 µM | 122 µg/mL (≈ 417 µM) | 116 µM | 121 µg/mL (≈ 414 µM) | > 100 µM | 93.8 µM | 73 µg/mL (≈ 250 µM) | 15.4 µM | 186 µM | 125 µg/mL (≈ 428 µM) |  |  |  | 
8 | Oc1ccc(-c2cc(Cl)sc2Cl)cc1O | 62.4 µM | 5 µM | 1 µg/mL (≈ 3.83 µM) | 6.1 µM | 3 µg/mL (≈ 11.5 µM) | 48.6 µM | 7.3 µM | 2 µg/mL (≈ 7.66 µM) | 20.2 µM | 6 µM | 2 µg/mL (≈ 7.66 µM) |  |  |  | 
9 | Cc1nc(-c2ccc(O)cc2O)cs1 |  |  |  | 95.9 µM |  |  |  |  |  |  |  |  | inactive | inactive | inactive
10 | CCCCc1ccsc1-c1ccc(O)c(O)c1 | > 100 µM | 7.6 µM | 3 µg/mL (≈ 12.1 µM) | 12.4 µM | 5 µg/mL (≈ 20.1 µM) | 48.2 µM | 13.5 µM | 5 µg/mL (≈ 20.1 µM) | 9.2 µM | 7.8 µM | 3 µg/mL (≈ 12.1 µM) |  |  |  | 
11 | Oc1ccc(-c2nccs2)cc1O | > 100 µM | 224 µM | 112 µg/mL (≈ 580 µM) | 235 µM | 198 µg/mL (≈ 1020 µM) | > 100 µM | 98.7 µM | 66 µg/mL (≈ 342 µM) | 16.6 µM | 397 µM | 193 µg/mL (≈ 999 µM) |  |  |  | 
12 | Cc1nc(-c2cccc(O)c2)cs1 |  |  |  | 158 µM |  |  |  |  |  |  |  |  | inactive | inactive | inactive
13 | CC(=O)Nc1ccc(-c2csc(C)n2)cc1[N+](=O)[O-] |  |  |  | 63.3 µM |  |  |  |  |  |  |  |  | inactive | inactive | inactive
14 | CCCc1ccsc1-c1ccc(O)c(O)c1 | 100 µM | 15.5 µM | 6 µg/mL (≈ 25.6 µM) | 15.5 µM | 4 µg/mL (≈ 17.1 µM) | 34.3 µM | 43 µM | 19 µg/mL (≈ 81.1 µM) | 14 µM | 14.9 µM | 4 µg/mL (≈ 17.1 µM) |  |  |  | 
15 | Oc1ccc(-c2sccc2CCBr)cc1O | 14 µM | 21.1 µM | 14 µg/mL (≈ 46.8 µM) | 11.3 µM | 5 µg/mL (≈ 16.7 µM) | 22.4 µM | 86 µM | 51 µg/mL (≈ 170 µM) | 7.3 µM | 25.2 µM | 10 µg/mL (≈ 33.4 µM) |  |  |  | 
16 | Cc1nc(-c2ccc(N)c([N+](=O)[O-])c2)cs1 |  |  |  | 204 µM |  |  |  |  |  |  |  |  | inactive | inactive | inactive
17 | Oc1ccc(-c2ccc(Cl)s2)cc1O | > 100 µM | 6.3 µM | 2 µg/mL (≈ 8.82 µM) | 15.5 µM | 7 µg/mL (≈ 30.9 µM) | 44.8 µM | 7.5 µM | 3 µg/mL (≈ 13.2 µM) | 12.8 µM | 7.1 µM | 2 µg/mL (≈ 8.82 µM) |  |  |  | 
18 | Cc1nc(-c2ccc(N)c(N)c2)cs1 |  |  |  | 117 µM |  |  |  |  |  |  |  |  | inactive | inactive | inactive
19 | Cc1nc(-c2ccc(O)c(C(N)=O)c2)cs1 |  |  |  | 125 µM |  |  |  |  |  |  |  |  | inactive | inactive | inactive
20 | Cc1ccc(-c2ccc(O)c(O)c2)s1 | 51.5 µM | 26 µM | 10 µg/mL (≈ 48.5 µM) | 87.7 µM | 60 µg/mL (≈ 291 µM) | 28 µM | 39.1 µM | 18 µg/mL (≈ 87.3 µM) | 32.7 µM | 25.1 µM | 10 µg/mL (≈ 48.5 µM) |  |  |  | 
21 | N#Cc1ccc(-c2ccc(O)c(O)c2)s1 | 36.3 µM | 15.3 µM | 9 µg/mL (≈ 41.4 µM) | 20.1 µM | 11 µg/mL (≈ 50.6 µM) | 30.4 µM | 44.2 µM | 15 µg/mL (≈ 69 µM) | 14.8 µM | 14.6 µM | 13 µg/mL (≈ 59.8 µM) |  |  |  | 
22 | Cc1nc(-c2ccc(O)c(O)c2)cs1 | > 100 µM | 69.8 µM | 73 µg/mL (≈ 352 µM) | 117 µM | 91 µg/mL (≈ 439 µM) | > 100 µM | 5.6 µM | 4 µg/mL (≈ 19.3 µM) | 13 µM | 67 µM | 41 µg/mL (≈ 198 µM) | 281 µM |  |  | 
23 | CCc1ccsc1-c1ccc(O)c(O)c1 | 62.6 µM | 27.8 µM | 11 µg/mL (≈ 49.9 µM) | 15.4 µM | 5 µg/mL (≈ 22.7 µM) |  | 11.8 µM | 6 µg/mL (≈ 27.2 µM) | 12.9 µM | 21.8 µM | 7 µg/mL (≈ 31.8 µM) |  |  |  | 
24 | Nc1nc(-c2ccc(O)c(O)c2)cs1 | > 100 µM | 36.9 µM | 26 µg/mL (≈ 125 µM) | 145 µM | 39 µg/mL (≈ 187 µM) | > 100 µM | 39.9 µM | 11 µg/mL (≈ 52.8 µM) | 6.6 µM | 28.6 µM | 13 µg/mL (≈ 62.4 µM) |  |  |  | 
25 | COc1ccc(-c2csc(C)n2)cc1OC |  |  |  | 206 µM |  |  |  |  |  |  |  |  | inactive | inactive | inactive
26 | O=C(NC1CC1)c1ccsc1-c1ccc(O)c(O)c1 | > 100 µM | 54 µM | 79 µg/mL (≈ 287 µM) | 116 µM | 113 µg/mL (≈ 410 µM) | > 100 µM | 254 µM | 151 µg/mL (≈ 548 µM) | 7.8 µM | 109 µM | 56 µg/mL (≈ 203 µM) |  |  |  | 
27 | Oc1ccc(-c2cccs2)cc1O | 23.7 µM | 21.2 µM | 9 µg/mL (≈ 46.8 µM) | 32.8 µM |  | 15.7 µM | 4 µM | 3 µg/mL (≈ 15.6 µM) | 5.1 µM | 16.1 µM | 7 µg/mL (≈ 36.4 µM) |  |  |  | 
